{"source": "PubChem BioAssay AID652279", "about": "(Broad Institute, 2013)", "data": [{"test_system": "T. cruzi CAI/72 in J774 macrophages, trypomastigote emergence, microscopy", "assay": "T. cruzi parasite clearance versus stasis, late-stage follow-up, mechanism study, imaging, CAI/72 strain, J774 macrophages, dry powder (AID 652279)", "details": "active compounds read high", "outline": "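Material: Irradiated (9000 rad) J774 macrophages infected with T. cruzi CAI/72 / Buffer or medium: RPMI-1640, 5% FCS / Doses: compound replenished every 3 days, starting 24 h post-infection / Timing: 1 or 3 weeks dosing, then 31 or 17 days washout / Signal: daily light-microscopy check for trypomastigote emergence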", "values": [{"compound": "CC(C)N1C[C@@H](CN(C)Cc2ccc(Cl)cc2)Oc2c(NC(=O)c3ccncc3)cc(F)cc2C1=O", "slope of emergence day vs concentration": 2.15}, {"compound": "CC(C)N1C[C@@H](CN(C)Cc2ccc(Cl)cc2)Oc2c(C(=O)Nc3ccncc3)cccc2C1=O", "slope of emergence day vs concentration": 4.59}, {"compound": "CN(C)CC#Cc1cccc(-c2nc(C(=O)N[C@@H]3CCN(Cc4ccccc4)C3)cc3c2[C@@H](CCO)N(S(=O)C(C)(C)C)C3)c1", "note": "(stereo partly specified)", "slope of emergence day vs concentration": 2.02}, {"compound": "CC(C)N1C[C@@H](CN(C)Cc2ccc(Oc3ccccc3)cc2)Oc2c(NC(=O)c3ccncc3)cccc2C1=O", "slope of emergence day vs concentration": 5.84}, {"compound": "CC(C)N1C[C@@H](CN(C)CCc2ccc(Cl)c(Cl)c2)Oc2c(NC(=O)c3ccncc3)cccc2C1=O", "slope of emergence day vs concentration": 6.4}, {"compound": "CC(C)N1C[C@@H](CN(C)Cc2ccc(Cl)cc2)Oc2c(NC(=O)c3ccncc3)cccc2C1=O", "slope of emergence day vs concentration": 2.21}, {"compound": "CC(C)N1C[C@@H](CN(C)Cc2ccc(Cl)c(Cl)c2)Oc2c(NC(=O)c3ccncc3)cccc2C1=O", "slope of emergence day vs concentration": 6.07}, {"compound": "CC(C)N1C[C@@H](CN(C)CCc2ccc(Cl)cc2)Oc2c(NC(=O)c3ccncc3)cccc2C1=O", "slope of emergence day vs concentration": 6.07}, {"compound": "CN(C)CC#Cc1cccc(-c2nc(C(=O)NCc3ccc4c(c3)OCO4)cc3c2[C@@H](CCO)N(S(=O)C(C)(C)C)C3)c1", "note": "(stereo partly specified)", "slope of emergence day vs concentration": 4.35}, {"compound": "CN(C)C(=O)c1cccc(-c2ccc([C@H]3[C@H](CO)N4CCCCN(C(=O)C5CCC5)C[C@@H]34)cc2)c1", "slope of emergence day vs concentration": 1.4}, {"compound": "CC(C)N1C[C@H](CN(C)Cc2ccc(Cl)cc2)Oc2c(NC(=O)c3ccncc3)cccc2C1=O", "slope of emergence day vs concentration": 2.02}]}]}
